# Assay results reported in ChEMBL document CHEMBL3585292, “Anti-dormant mycobacterial activity and target analysis of nybomycin produced by a marine-derived Streptomyces sp” (2015).
# Tests used:
# [1] = test system: Mycobacterium tuberculosis; assay: Antibacterial activity against Mycobacterium bovis BCG under hypoxic condition after 14 days by MTT assay; format: functional; settings: variant bovis BCG, 336 h
# Procedure, shortened: (§1)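 MTT microdilution. Mid-log bacilli in 7H9 with 10% OADC, 0.5% glycerol, 0.05% Tween 80, seeded at 1 × 10⁴ CFU/0.1 mL (M. smegmatis) or 1 × 10⁵ CFU/0.1 mL (BCG, M. tuberculosis), then serially diluted sample added. Aerobic incubation at 37 °C; hypoxic incubation at 37 °C under N2 with 0.2% O2. MTT (0.5 mg/mL, 50 µL) added for 12 h more, OD560 read to give MIC.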
# [2] = test system: Mycobacterium tuberculosis; assay: Antibacterial activity against Mycobacterium bovis BCG under aerobic condition after 7 days by MTT assay; format: functional; settings: variant bovis BCG, 168 h; procedure, shortened: as §1
SMILES,MIC [1] [mg/L],MIC [2] [mg/L]
COC(=O)CCCc1cn(CCOCCOCCOCCOCCOCCOCCOCCOCCOCCOCCNC(=O)CCCC[C@@H]2SC[C@@H]3NC(=O)N[C@@H]32)nn1,> 200,> 200
Cc1cc(=O)n2c3c(c4c(cc13)c(CO)cc(=O)n4C)OC2,1,1
NNC(=O)c1ccncc1 [ISONIAZID],> 100,0.05
Cc1cc(=O)n2c3c(c4c(cc13)c(COC(=O)CCCc1cn(CCOCCOCCOCCOCCOCCOCCOCCOCCOCCOCCNC(=O)CCCC[C@@H]3SC[C@@H]5NC(=O)N[C@@H]53)nn1)cc(=O)n4C)OC2,6.25,12.5
